Consider eight compounds from ChEMBL document CHEMBL1123135, “Substituent effects on the bioactivation of 2-(N-hydroxyacetamido)fluorenes by N-arylhydroxamic acid N,O-acyltransferase” (J Med Chem, 1985).

One series concerns Hamster. Kind of series: Rate of methylthio adduct formation catalyzed by partially purified hamster hepatic enzyme per mg protein per 10 min. The note with it: cricetinae, in vitro. Type of series: ADME. A digest of the protocol: (§1)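 Hamster liver 105000g cytosol AHAT was taken as the 35–50% ammonium sulfate fraction (2–3-fold purified). Incubation (1.0 mL, pH 6.8 sodium phosphate) held 0.8 μmol NAD⁺, 10 μmol N-acetyl-L-[¹⁴C-CH₃]methionine, 1 mg enzyme and 1 μmol hydroxamic acid, for 10 min at 37 °C in air. Ether wash and 90 °C/45 min heating were followed by benzene–alkane extraction and scintillation counting. Heat-denatured enzyme blanks were subtracted; N = 3.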

The nature of series [1]: Observed log rate of methylthio adduct formation. It is filed as ADME. The method in brief: as §1

`CC(=O)N(O)c1ccc2c(c1)Cc1cc(F)ccc1-2` yielded a Rate in the series on Hamster of 15.2 nmol/mg/10 min. This compound also registered a Log rate in series [1] of 1.18.

`CC(=O)N(O)c1ccc2c(c1)Cc1cc(C#N)ccc1-2` yielded a Rate in the series on Hamster of 24.9 nmol/mg/10 min. Further, the Log rate in series [1] was determined as 1.4.

In the case of `COc1ccc2c(c1)Cc1cc(N(O)C(C)=O)ccc1-2`, the Rate in the series on Hamster is 1.2 nmol/mg/10 min. Also, the Log rate in series [1] came to 0.09.

Consider `CC(=O)N(O)c1ccc2c(c1)Cc1cc(Br)ccc1-2`, for which the Rate in the series with Hamster was determined as 10.5 nmol/mg/10 min. In series [1], the Log rate was 1.02.

On to `CC(=O)c1ccc2c(c1)Cc1cc(N(O)C(C)=O)ccc1-2`, for which the Rate in the series on Hamster came to 61 nmol/mg/10 min. Further, the Log rate in series [1] is given as 1.79.

In the case of `CC(=O)N(O)c1ccc2c(c1)Cc1ccccc1-2`, in the series on Hamster, the Rate came to 7.5 nmol/mg/10 min. For the same compound, the Log rate in series [1] stood at 0.87.

In the series on Hamster, `CCCCOc1ccc2c(c1)Cc1cc(N(O)C(C)=O)ccc1-2` returned a Rate of 0 nmol/mg/10 min.

For the compound `CC(=O)N(O)c1ccc2c(c1)Cc1cc(I)ccc1-2`, the Rate with Hamster is 2.4 nmol/mg/10 min. In series [1], the Log rate is reported as 0.37.
